Laboratory results reported in ChEMBL document CHEMBL4414601 (J Med Chem, 2019).
In brackets after ≈: the same amount, converted by molar mass. Activity calls are given as the source filed them. The calls are words filed in the database; no cut-off is given here.

Columns and labels:
[1] = Clearance in mouse liver microsomes at 0.5 uM measured up to 45 mins in presence of NADPH by HPLC-MS/MS analysis; format: ADME, Microsome
[2] = system: Plasmodium falciparum; assay: Antiplasmodial activity against […] of Plasmodium falciparum NF54 assessed as reduction in male gametocytes activation preincubated for 48 hrs followed by gametocytes activation and measured after 24 hrs by fluorescence based automated inverted microscopic analysis; format: functional, organism-based
Method in brief: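 Gametocyte activation was triggered by reduced temperature and ookinete medium containing xanthurenic acid. Male exflagellation centres were detected from a 10-frame video, scoring pixel changes caused by flagellar movement shifting surrounding cells.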

[3] = Aqueous solubility of compound; conditions: buffer
[4] = system: L929; assay: Cytotoxicity against mouse L929 cells assessed as reduction in viability by dual luciferase reporter gene assay; format: ADME, cell-based
[5] = system: Plasmodium falciparum; assay: Antiplasmodial activity against […] of Plasmodium falciparum NF54 assessed as reduction in female gametocytes activation preincubated for 48 hrs followed by gametocytes activation and measured after 24 hrs by fluorescence based automated inverted microscopic analysis; format: functional, organism-based
Method in brief: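 NF54 gametocytes were activated by lowered temperature plus ookinete medium with xanthurenic acid and anti-Pfs25-Cy3 antibody (1/2000 final dilution). Cultures were then kept at 26 °C for 24 h in the dark. Activated females were counted by Cy3 anti-Pfs25 fluorescence, with events gated on size, roundness and fluorescence intensity.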

[6] = Permeability of compound by PAMPA
[7] = system: Plasmodium falciparum; assay: (§1) Antiplasmodial activity against Plasmodium falciparum 3D7A erythrocytic stage assessed as reduction in [3H]hypoxanthine incorporation preincubated for 24 hrs followed by [3H]hypoxanthine addition and measured after 24 hrs by microbeta scintillation counting method; format: functional, organism-based
Method in brief: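 Nine threefold serial dilutions from 5 μM top concentration. Incubated 24 h at 37 °C under 5% CO2/5% O2/90% N2, then 0.2 μCi [3H]-hypoxanthine per well for another 24 h. Cells harvested on glass fibre filters and counted. Data normalized to compound-free parasitized RBCs; IC50 fitted.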

[8] = molecular target: cGMP-dependent protein kinase (Plasmodium falciparum, UniProt W7JX98); assay: Inhibition of Plasmodium falciparum full length N-terminal His-tagged PKG expressed in Escherichia coli RosettaTM 2(DE3) pLysS cells using FAM-GRTGRRNSI-NH2 as substrate preincubated for 30 mins followed by ATP addition and measured after 30 mins by microfluidic mobility shift assay
[9] = Clearance in human liver microsomes at 0.5 uM measured up to 45 mins in presence of NADPH by HPLC-MS/MS analysis; format: ADME, Microsome
[10] = Lipophilicity, LogD of compound by reverse phase HPLC analysis
[11] = Clearance in rat liver microsomes at 0.5 uM measured up to 45 mins in presence of NADPH by HPLC-MS/MS analysis; format: ADME, Microsome
[12] = molecular target: Voltage-gated inwardly rectifying potassium channel KCNH2 (Homo sapiens, UniProt Q12809); assay: Inhibition of human ERG expressed in CHO cells by Q-patch clamp assay
[13] = system: Plasmodium falciparum; assay: as §1, with “3D7A harboring with PKG T618Q mutant asexual” for “3D7A”, “for 48” for “for 24”; format: functional, organism-based
[14] = system: Plasmodium falciparum; assay: (§2) Antiplasmodial activity against Plasmodium falciparum 3D7A asexual erythrocytic stage assessed as reduction in [3H]hypoxanthine incorporation preincubated for 72 hrs followed by [3H]hypoxanthine addition and measured after 24 hrs by microbeta scintillation counting method; format: functional, organism-based
[15] = system: Plasmodium falciparum; assay: as §2, with “3D7A harboring with PKG T618Q mutant” for “3D7A”; format: functional, organism-based
[16] = system: Plasmodium falciparum; assay: Antiplasmodial activity against Plasmodium falciparum 3D7A asexual erythrocytic stage assessed as reduction in [3H]hypoxanthine incorporation preincubated for 48 hrs followed by [3H]hypoxanthine addition and measured after 24 hrs by microbeta scintillation counting method; format: functional, organism-based
[17] = Binding affinity to GSK3 in Plasmodium falciparum 3D7 blood stage extract incubated for 1 hr in presence of ATP-competitive kinase inhibitor by kinobeads based pull down assay; conditions: read-out: Kd(app)
Method in brief: (§3)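 The free compound competed over six concentrations from 0.08 to 20 μM. Proteins were digested by a modified SP3 protocol, labelled with TMT 10-plex and quantified by LC-MS/MS. Apparent Kd was derived from IC50 corrected for bead depletion. Two independent experiments were run.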

[18] = system: Plasmodium falciparum 3D7
[19] = molecular target: T1, Calcium-dependent protein kinase 4 (Plasmodium falciparum (isolate 3D7), UniProt Q8IBS5); assay: Binding affinity to CDPK4 in Plasmodium falciparum 3D7 blood stage extract incubated for 1 hr in presence of ATP-competitive kinase inhibitor by kinobeads based pull down assay; conditions: read-out: Kd(app)
T1 sequence (Q8IBS5 whole entry): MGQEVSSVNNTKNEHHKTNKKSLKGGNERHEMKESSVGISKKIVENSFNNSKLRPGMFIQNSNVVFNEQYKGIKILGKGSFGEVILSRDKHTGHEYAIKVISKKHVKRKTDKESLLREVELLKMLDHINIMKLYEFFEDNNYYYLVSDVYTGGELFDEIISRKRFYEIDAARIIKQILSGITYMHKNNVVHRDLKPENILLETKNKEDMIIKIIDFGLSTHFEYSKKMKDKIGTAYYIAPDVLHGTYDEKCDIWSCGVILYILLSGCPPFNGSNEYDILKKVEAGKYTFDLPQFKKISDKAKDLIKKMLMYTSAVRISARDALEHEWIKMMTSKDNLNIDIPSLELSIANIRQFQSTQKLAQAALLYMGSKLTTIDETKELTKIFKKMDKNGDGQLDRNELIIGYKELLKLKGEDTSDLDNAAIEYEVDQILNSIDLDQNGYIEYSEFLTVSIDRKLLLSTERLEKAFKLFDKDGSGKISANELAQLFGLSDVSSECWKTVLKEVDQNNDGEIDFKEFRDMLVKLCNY
Method in brief: (§4)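 Chemoproteomic competition used kinobeads or Sepharose beads derivatized with ligand at 1 mM. Free compound was tested at six concentrations between 0.08 and 20 μM, in two independent experiments. Proteins were SP3-digested, TMT 10-plex labelled and measured by LC-MS/MS. IC50s came from competition curves, and apparent Kd was corrected for protein depletion by the beads.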

[20] = molecular target: T2, Calcium-dependent protein kinase 1 (Plasmodium falciparum, UniProt P62344); assay: Binding affinity to CDPK1 in Plasmodium falciparum 3D7 blood stage extract incubated for 1 hr in presence of ATP-competitive kinase inhibitor by kinobeads based pull down assay; conditions: read-out: Kd(app); method in brief: as §4
[21] = molecular target: T3, Casein kinase I (Plasmodium falciparum (isolate 3D7), UniProt Q8IHZ9); assay: Binding affinity to CK1 in Plasmodium falciparum 3D7 blood stage extract incubated for 1 hr by kinobeads based pull down assay; conditions: read-out: Kd(app)
T3 sequence (Q8IHZ9 whole entry): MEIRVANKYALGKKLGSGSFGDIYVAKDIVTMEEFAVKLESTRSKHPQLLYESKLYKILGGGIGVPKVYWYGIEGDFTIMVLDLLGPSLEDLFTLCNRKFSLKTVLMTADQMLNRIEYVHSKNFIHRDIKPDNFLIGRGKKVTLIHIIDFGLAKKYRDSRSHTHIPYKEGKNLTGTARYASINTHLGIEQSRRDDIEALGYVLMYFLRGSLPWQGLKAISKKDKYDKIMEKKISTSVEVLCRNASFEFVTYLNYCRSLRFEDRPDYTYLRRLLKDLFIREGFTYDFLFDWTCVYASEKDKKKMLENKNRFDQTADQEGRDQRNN
Method in brief: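 Chemoproteomic competition binding: Sepharose beads derivatized at 1 mM with the immobilized ligand (kinobeads prepared likewise). Free compound competed at six concentrations, 0.08–20 μM. Proteins were SP3-digested, TMT 10-plex labelled and quantified by LC-MS/MS on an Orbitrap. IC50 from the competition curve; apparent Kd corrected for protein depletion by the beads. Two independent experiments.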

[22] = Binding affinity to GSK3 in Plasmodium falciparum 3D7 blood stage extract incubated for 1 hr by kinobeads based pull down assay; conditions: read-out: Kd(app); method in brief: as §3
[23] = molecular target: T2, Calcium-dependent protein kinase 1; assay: Binding affinity to CDPK1 in Plasmodium falciparum 3D7 blood stage extract incubated for 1 hr by kinobeads based pull down assay; conditions: read-out: Kd(app); method in brief: as §4
[24] = molecular target: T1, Calcium-dependent protein kinase 4; assay: Binding affinity to CDPK4 in Plasmodium falciparum 3D7 blood stage extract incubated for 1 hr by kinobeads based pull down assay; conditions: read-out: Kd(app); method in brief: as §4
[25] = Binding affinity to SRPK2 in Plasmodium falciparum 3D7 blood stage extract incubated for 1 hr in presence of ATP-competitive kinase inhibitor by kinobeads based pull down assay; conditions: read-out: Kd(app); method in brief: as §3
[26] = system: Plasmodium falciparum; assay: Antiplasmodial activity against Plasmodium falciparum 3D7A erythrocytic stage assessed as reduction in [3H]hypoxanthine incorporation preincubated for 24 to 120 hrs followed by subculture in absence of compound and measured after 21 to 28 days by microbeta scintillation counting method; format: functional, organism-based
Method in brief: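 P. falciparum 3D7A cultures were drug-exposed for 120 h, with samples taken every 24 h (24, 48, 72, 96 and 120 h). Viable parasites were quantified by limiting dilution, counting wells with growth after 21 and 28 days by [3H]-hypoxanthine incorporation.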

cGMP-dependent protein kinase, sequence (W7JX98 whole entry): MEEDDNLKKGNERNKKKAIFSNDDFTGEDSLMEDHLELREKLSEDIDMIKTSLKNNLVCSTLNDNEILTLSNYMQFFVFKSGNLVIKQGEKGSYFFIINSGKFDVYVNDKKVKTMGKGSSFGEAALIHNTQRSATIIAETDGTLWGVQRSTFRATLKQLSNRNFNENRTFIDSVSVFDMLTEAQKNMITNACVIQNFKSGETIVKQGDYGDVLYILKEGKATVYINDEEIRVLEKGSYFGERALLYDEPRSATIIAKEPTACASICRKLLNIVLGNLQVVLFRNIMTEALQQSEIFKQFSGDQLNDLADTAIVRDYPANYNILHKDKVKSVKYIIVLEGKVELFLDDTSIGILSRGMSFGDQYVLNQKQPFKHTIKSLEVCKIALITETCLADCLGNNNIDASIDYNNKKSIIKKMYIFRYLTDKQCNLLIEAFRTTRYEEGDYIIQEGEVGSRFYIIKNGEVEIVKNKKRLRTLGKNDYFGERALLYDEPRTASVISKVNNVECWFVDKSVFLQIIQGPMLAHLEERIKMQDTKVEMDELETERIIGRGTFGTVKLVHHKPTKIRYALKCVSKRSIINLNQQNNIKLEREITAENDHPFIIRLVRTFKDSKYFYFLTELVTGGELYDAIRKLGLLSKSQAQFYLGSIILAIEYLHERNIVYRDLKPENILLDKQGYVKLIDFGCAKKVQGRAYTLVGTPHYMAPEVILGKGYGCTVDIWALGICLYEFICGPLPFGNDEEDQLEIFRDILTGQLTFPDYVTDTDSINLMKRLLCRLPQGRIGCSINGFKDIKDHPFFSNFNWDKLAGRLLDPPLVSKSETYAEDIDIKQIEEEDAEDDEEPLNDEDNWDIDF
Voltage-gated inwardly rectifying potassium channel KCNH2, sequence (Q12809 whole entry): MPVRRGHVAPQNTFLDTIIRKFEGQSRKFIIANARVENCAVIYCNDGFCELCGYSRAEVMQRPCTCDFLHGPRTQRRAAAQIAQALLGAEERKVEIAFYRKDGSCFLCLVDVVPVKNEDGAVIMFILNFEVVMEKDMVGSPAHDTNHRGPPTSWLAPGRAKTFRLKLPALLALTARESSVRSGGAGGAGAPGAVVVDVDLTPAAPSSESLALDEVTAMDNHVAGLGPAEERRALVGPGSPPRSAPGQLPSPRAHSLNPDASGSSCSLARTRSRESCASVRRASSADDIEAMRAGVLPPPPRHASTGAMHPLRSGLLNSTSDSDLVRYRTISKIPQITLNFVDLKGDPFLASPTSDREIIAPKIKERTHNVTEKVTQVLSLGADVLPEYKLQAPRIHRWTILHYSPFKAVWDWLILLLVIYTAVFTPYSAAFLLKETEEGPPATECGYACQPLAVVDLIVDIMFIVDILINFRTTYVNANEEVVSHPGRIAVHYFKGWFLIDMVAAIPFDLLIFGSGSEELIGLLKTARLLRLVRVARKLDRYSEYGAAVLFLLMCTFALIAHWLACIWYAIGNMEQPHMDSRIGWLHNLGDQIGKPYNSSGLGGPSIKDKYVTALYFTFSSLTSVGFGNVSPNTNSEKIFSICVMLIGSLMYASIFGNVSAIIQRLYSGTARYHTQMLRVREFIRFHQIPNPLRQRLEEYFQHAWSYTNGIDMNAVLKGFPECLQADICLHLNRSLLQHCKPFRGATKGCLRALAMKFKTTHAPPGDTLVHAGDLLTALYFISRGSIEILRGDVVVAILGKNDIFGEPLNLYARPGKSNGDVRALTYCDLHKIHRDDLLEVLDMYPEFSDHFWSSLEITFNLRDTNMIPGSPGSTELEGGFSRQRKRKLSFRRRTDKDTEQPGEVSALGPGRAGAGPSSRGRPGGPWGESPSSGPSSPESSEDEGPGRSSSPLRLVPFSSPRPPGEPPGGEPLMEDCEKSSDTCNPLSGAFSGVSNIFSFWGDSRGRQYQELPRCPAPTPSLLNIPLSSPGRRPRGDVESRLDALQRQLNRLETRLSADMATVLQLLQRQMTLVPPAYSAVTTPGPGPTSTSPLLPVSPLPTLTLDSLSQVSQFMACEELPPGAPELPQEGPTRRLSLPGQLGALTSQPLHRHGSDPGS
T2 sequence (P62344 whole entry): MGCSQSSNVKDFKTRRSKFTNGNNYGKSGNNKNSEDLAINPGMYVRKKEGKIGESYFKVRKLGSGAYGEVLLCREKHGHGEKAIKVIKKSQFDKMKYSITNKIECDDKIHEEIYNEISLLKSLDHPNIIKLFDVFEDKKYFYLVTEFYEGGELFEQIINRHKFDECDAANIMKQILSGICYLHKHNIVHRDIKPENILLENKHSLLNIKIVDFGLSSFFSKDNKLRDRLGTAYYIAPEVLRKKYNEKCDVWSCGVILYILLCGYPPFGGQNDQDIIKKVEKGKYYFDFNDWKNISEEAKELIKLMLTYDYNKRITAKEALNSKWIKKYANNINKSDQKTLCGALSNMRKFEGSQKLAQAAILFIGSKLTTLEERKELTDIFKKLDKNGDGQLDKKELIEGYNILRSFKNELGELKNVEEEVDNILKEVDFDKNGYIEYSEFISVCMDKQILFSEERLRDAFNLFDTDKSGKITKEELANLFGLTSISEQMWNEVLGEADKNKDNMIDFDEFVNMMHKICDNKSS

| SMILES | CLH [1] [mL/min/g] | EC50 [2] [nM] | solubility [3] [µM] | EC50 [4] [nM] | EC50 [5] [nM] | Papp [6] [×10⁻⁶ cm/s] | EC50 [7] [nM] | IC50 [8] [nM] | CLH [9] [mL/min/g] | chromatographic logD [10] | CLH [11] [mL/min/g] | IC50 [12] [nM] | also measured |
| --- | --- | --- | --- | --- | --- | --- | --- | --- | --- | --- | --- | --- | --- |
| CN1CCN(c2ccc(Nc3nccc(-c4sc(C5CCNCC5)nc4-c4ccc(F)cc4)n3)cc2)CC1 | 0.96 | 260 | 41 (≈ 21.7 µg/mL) | 3800 | 300 | 11 | 700 | 0.6 | 0.53 | 2.79 | 1.27 | 13200 |  |
| OC(CNc1nccc(-c2sc(C3CCNCC3)nc2-c2ccc(F)cc2)n1)c1ccncc1 (stereo unspecified) | 2.08 | 3670 | 225 (≈ 107 µg/mL) | 15100 | 10600 | 1 |  |  | 5.8 | 1.79 | 0.77 | 28200 |  |
| Fc1ccc(-c2nc(C3CCNCC3)sc2-c2ccnc(Nc3cnccn3)n2)cc1 | 0.72 |  | 68 (≈ 29.5 µg/mL) | 3200 |  | 16 | 600 | 5 | 0.4 | 2.32 | 0.49 |  | EC50 [13]: 820 nM; EC50 [14]: 690 nM; EC50 [15]: 880 nM; EC50 [16]: 1360 nM |
| Fc1ccc(-c2nc(C3CCNCC3)sc2-c2ccnc(NCCN3CCSCC3)n2)cc1 |  |  | 491 (≈ 238 µg/mL) | 15100 |  | 31 | 4030 |  |  | 2.84 |  |  | Kd [17]: 5300 nM; Kd(app) [18]: inactive; Kd [19]: 60 nM; Kd [20]: 2100 nM; Kd [21]: 1500 nM; Kd [22]: 5300 nM; Kd [23]: 2100 nM; Kd [24]: 60 nM; Kd [25]: > 20000 nM |
| Fc1ccc(-c2nc(C3CCNCC3)sc2-c2ccnc(Nc3nncs3)n2)cc1 | 0.67 | 140 | 66 (≈ 29 µg/mL) | 2800 | 380 | < 1 | 1020 |  | 0.55 | 1.82 | 0.46 | 2500 |  |
| Fc1ccc(-c2nc(N3CCCC3)sc2-c2ccnc(Nc3ccc(N4CCNCC4)cc3)n2)cc1 | 1.56 |  | 54 (≈ 27.1 µg/mL) | 3800 |  | 27 | 770 | 2 | 0.59 | 4.43 | 0.81 |  |  |
| Cc1cc(Nc2nccc(-c3sc(C4CCNCC4)nc3-c3ccc(F)cc3)n2)on1 |  |  | 66 (≈ 28.8 µg/mL) | 2300 |  | 12 | 2650 | 3 |  | 2.61 |  |  |  |
| Cc1cc(Nc2nccc(-c3sc(C4CCNCC4)nc3C3CC3)n2)ccn1 | 0.87 |  | 342 (≈ 134 µg/mL) | 8900 |  | 18 | 270 |  | 0.4 | 1.99 | 1.18 |  | Activity [26]: Active |
| Nc1nc(-c2ccc(F)cc2)c(-c2ccnc(Nc3ccc(N4CCNCC4)cc3)n2)s1 | 1.47 | 150 | 24.5 (≈ 11 µg/mL) | 1800 | 190 |  | 1750 |  | 0.52 | 2.42 | 1.98 | 35500 |  |
| Cc1cc(Nc2nccc(-c3sc(C4CCNCC4)nc3CN3CCCCC3)n2)ccn1 |  |  |  | 20000 |  | 1 | 190 |  |  |  |  |  | Activity [26]: Active |
| CN1CCC(c2nc(-c3ccc(F)c(NS(C)(=O)=O)c3)c(-c3ccnc(NCC4CC4)n3)s2)CC1 | 1.32 |  | 311 (≈ 161 µg/mL) | 17000 |  | 34 | 1020 |  | 0.49 | 3.2 | 6.22 | 1340 | EC50 [13]: > 5000 nM; EC50 [15]: 3900 nM; Activity [26]: inactive; EC50 [16]: 1020 nM |
